Source: publication PMC4980721 (Cellular and molecular gastroenterology and hepatology, 2016)
Several values for one entry are separate records, joined by “and”; a condition that tells them apart may be missing. Equal values may be shown once.

Experiments:
[1] = test system: human proximal colon FFPE specimens; experiment: Immunofluorescence of proximal human colon specimens with claudin-1 peptide; conditions: human proximal colon FFPE sections, 5 µM peptide 10 min at RT
Method in brief: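 FFPE sections (5 µm) deparaffinized. Antigen retrieval: boiling 10 mM sodium citrate, 0.05% Tween, pH 6.0, then sub-boiling 15 min. Protein serum block 15 min RT. 5 µM Cy5.5-labeled peptide 10 min RT, then anti-claudin-1 (1:200) overnight and AF488 secondary (1:500) 1 h RT, DAPI mount. Equal exposure; mean intensity from three 20×20 µm² boxes within epithelium per image, avoiding saturation.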

SW620 cells [2] = experiment: Apparent association time constant by flow cytometry; format: binding, human; conditions: from k = 0.83 min^−1
claudin-1 (CLDN1) = experiment: siRNA knockdown of claudin-1 expression, peptide and antibody staining; format: cell-based, human; conditions: control and CLDN1 siRNA, confocal
Method in brief: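 SW620 cells seeded at 0.2×10^6 cells/mL, transfected with DharmaFECT1 plus 25 nM CLDN1 SMARTpool or control siRNA for 72 h, then passaged onto coverslips. Knockdown checked by western blot. Staining: 5 µM Cy5.5-labeled peptide or control peptide 30 min at 4°C, then 4% PFA fixation; or methanol fixation, anti-CLDN1 5 µg/mL 1 h RT, AF488 secondary. Two-way ANOVA on average intensity (10 cells/slide, 2 slides/condition).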

SW480 cells = experiment: Cell binding assay, confocal microscopy; format: cell-based, human
Method in brief: (§1)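 Cells grown in DMEM + 10% FBS + 1% penicillin/streptomycin at 37°C, 5% CO2, then seeded at ~0.5×10^6 cells/mL on coverslips. Next day, 10 µM Cy5.5-labeled test peptide or Cy5.5-labeled control peptide added for 1 h at 4°C. Fixed in 4% PFA 10 min RT, DAPI counterstain, confocal imaging. Intensities from 10 random cells in 3 independent images; one-way ANOVA.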

SW620 cells [3] = experiment: Cell binding assay, confocal microscopy; format: cell-based, human
Method in brief: as §1

HCT116 cells = experiment: Cell binding assay, confocal microscopy; format: cell-based, human

Substance	mean (±std) fluorescence intensity, SSA ([1]; n = 11 SSA)	mean (±std) fluorescence intensity, normal ([1]; n = 28 normal)	time constant / time scale for binding corresponding to k (SW620 cells [2])	binding / signal in SW620 cells transfected with siCL or siCLDN1 (claudin-1 (CLDN1))	binding to cell surface on confocal microscopy (SW480 cells)	binding to cell surface on confocal microscopy (SW620 cells [3])	binding to cell surface on confocal microscopy (HCT116 cells)
RTSPSSR [RTS*-Cy5.5]	20.1±13.3	9.1±6.0	< 1.2 min and ~ 1.2 min				
SPTSSRR [SPT*-Cy5.5]				minimal binding	minimal binding	minimal binding	minimal binding
